In brackets after ≈: the same amount, converted by molar mass. Non-standard residues stand in square brackets, D forms with d. Residues, ends and D or L forms follow the SMILES beside them. Aib = CC(C)(N)C(=O)O

Consider six compounds from ChEMBL document CHEMBL1153146, “Novel potent apoA-I peptide mimetics that stimulate cholesterol efflux and pre-beta particle formation in vitro” (Bioorg Med Chem Lett, 2010).

The test system of data set [1] is RAW264.7. Briefly: Induction of [3H]cholesterol efflux in mouse RAW264.7 cells after 24 hrs by scintillation counting. Format: functional, cell-based. Particulars: Mus musculus, RAW264.7; read-out: EC50; call rule not given here. The method, boiled down: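 Cholesterol efflux from RAW macrophages; EC50 reported in µM as the mean of three experiments.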
Data set [2] has as its system RAW264.7. The data set is described as follows: Cytotoxicity against mouse RAW264.7 cells after 24 hrs by MTT assay. Format: cell-based. Particulars: RAW264.7, 24 h. The method in brief:
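RAW macrophage cytotoxicity examined at peptide concentrations up to 160 µM.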

The test system of data set [3] is Plasma. The data set is described as follows: Increase in pre-beta-HDL level in human plasma after 1 hr by ELISA. Format: functional, cell-free. The method in brief:
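Peptides were titrated into human plasma, with concentrations expressed in µg/ml, and pre-β-HDL was read out by ELISA using a pre-β antibody.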

Data set [4] can be described thus: Toxicity in human RBC assessed as hemolysis. Format: cell-based, Erythrocyte. As to conditions: red blood cells (RBC). The method, boiled down: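 Red blood cell lysis assay; cytotoxicity reported as IC50 in µM.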
For data set [5], the system named is Plasma. Briefly: Incorporation into HDL fraction in wild type mouse plasma at 0.25 mg/ml after 2 hrs by size exclusion chromatography analysis.
Data set [6] relates to RAW264.7. Briefly: Induction of [3H]cholesterol efflux in mouse RAW264.7 cells at 30 uM after 24 hrs by scintillation counting. The format is functional, cell-based.
For data set [7], the system named is RAW264.7. The data set is described as follows: Induction of [3H]cholesterol efflux in mouse RAW264.7 cells at 100 uM after 24 hrs by scintillation counting. Format: functional, cell-based.
Data set [8] in a line: Toxicity in human RBC assessed as minimum lytic concentration. Particulars: erythrocyte. Format: cell-based.

Regarding `C=CCCCCC[C@H](NC(=O)[C@H](CCC(=O)O)NC(=O)[C@H](CC(N)=O)NC(=O)[C@H](CC(C)C)NC(=O)[C@H](CCCCN)NC(=O)[C@H](CCC(=O)O)NC(=O)[C@H](CCCNC(=N)N)NC(=O)[C@@H](CCCCC=C)NC(=O)[C@H](CCC(=O)O)NC(=O)[C@H](CC(=O)O)NC(=O)[C@H](CC(C)C)NC(=O)[C@@H](NC(=O)[C@@H]1CCCN1)C(C)C)C(=O)N[C@@H](CC(C)C)C(=O)N[C@@H](CCC(=O)O)C(=O)N[C@@H](C)C(=O)N[C@@H](CC(C)C)C(=O)N[C@@H](CCCCN)C(=O)N[C@@H](CCC(N)=O)C(=O)N[C@@H](CCCCN)C(=O)N[C@@H](CC(C)C)C(=O)N[C@@H](CCCCN)C(=O)O`, in data set [1], the EC50 came to 800 nM. Also, the IC50 is above 160 µM in data set [2], “Active” in data set [3], above 160 µM in data set [4] and “Active” in data set [5].

Regarding `C=CCCC[C@@H](NC(=O)[C@H](C)NC(=O)[C@H](CCC(=O)O)NC(=O)[C@H](CC(C)C)NC(=O)[C@@H](CCCC=C)NC(=O)[C@H](CCC(=O)O)NC(=O)[C@H](CC(N)=O)NC(=O)[C@H](CC(C)C)NC(=O)[C@H](CCCCN)NC(=O)[C@H](CCC(=O)O)NC(=O)[C@H](CCCNC(=N)N)NC(=O)[C@H](Cc1ccccc1)NC(=O)[C@H](CCC(=O)O)NC(=O)[C@H](CC(=O)O)NC(=O)[C@H](CC(C)C)NC(=O)[C@@H](NC(=O)[C@@H]1CCCN1)C(C)C)C(=O)N[C@@H](CCCCN)C(=O)N[C@@H](CCC(N)=O)C(=O)N[C@@H](CCCCN)C(=O)N[C@@H](CC(C)C)C(=O)N[C@@H](CCCCN)C(=O)O`, the IC50 in data set [2] and in data set [4] was above 160 µM each time. The cholesterol efflux in data set [6] turned out to be 3%.

For the compound `C=CCCC[C@H](NC(=O)[C@H](CCC(=O)O)NC(=O)[C@H](CC(N)=O)NC(=O)[C@H](CC(C)C)NC(=O)[C@H](CCCC=C)NC(=O)[C@H](CCC(=O)O)NC(=O)[C@H](CCCNC(=N)N)NC(=O)[C@H](Cc1ccccc1)NC(=O)[C@H](CCC(=O)O)NC(=O)[C@H](CC(=O)O)NC(=O)[C@H](CC(C)C)NC(=O)[C@@H](NC(=O)[C@@H]1CCCN1)C(C)C)C(=O)N[C@@H](CC(C)C)C(=O)N[C@@H](CCC(=O)O)C(=O)N[C@@H](C)C(=O)N[C@@H](CC(C)C)C(=O)N[C@@H](CCCCN)C(=O)N[C@@H](CCC(N)=O)C(=O)N[C@@H](CCCCN)C(=O)N[C@@H](CC(C)C)C(=O)N[C@@H](CCCCN)C(=O)O`, the IC50 in data set [2] and in data set [4] was above 160 µM each time. This compound yielded a cholesterol efflux in data set [6] of 7%.

Take `CC(C)C[C@H](NC(=O)[C@H](C)NC(=O)[C@H](CCC(=O)O)NC(=O)[C@H](CC(C)C)NC(=O)C(C)(C)NC(=O)[C@H](CCC(=O)O)NC(=O)[C@H](CC(N)=O)NC(=O)[C@H](CC(C)C)NC(=O)[C@H](CCCCN)NC(=O)[C@H](CCC(=O)O)NC(=O)[C@H](CCCNC(=N)N)NC(=O)[C@H](Cc1ccccc1)NC(=O)[C@H](CCC(=O)O)NC(=O)[C@H](CC(=O)O)NC(=O)[C@H](CC(C)C)NC(=O)[C@@H](NC(=O)[C@@H]1CCCN1)C(C)C)C(=O)N[C@@H](CCCCN)C(=O)N[C@@H](CCC(N)=O)C(=O)N[C@@H](CCCCN)C(=O)N[C@@H](CC(C)C)C(=O)N[C@@H](CCCCN)C(=O)O` (H-PVLDEFREKLNE[Aib]LEALKQKLK-OH): in data set [7], the cholesterol efflux was 6%. Further, the 50% inhibitory concentration (IC50) in data set [2] and in data set [4] was above 160 µM each time.

On to `C[C@@H]1[C@H](O)[C@@H](C)/C=C/C=C/C=C/C=C/C=C/C=C/C=C/[C@H](O[C@@H]2O[C@H](C)[C@@H](O)[C@H](N)[C@@H]2O)C[C@@H]2O[C@](O)(C[C@@H](O)C[C@@H](O)[C@H](O)CC[C@@H](O)C[C@@H](O)CC(=O)O[C@H]1C)C[C@H](O)[C@H]2C(=O)O` [AMPHOTERICIN B], for which the MLC in data set [8] is 2 µg/mL (≈ 2.16 µM).

Consider `O=C(N[C@H](CO)[C@H](O)c1ccc([N+](=O)[O-])cc1)C(Cl)Cl` [CHLORAMPHENICOL], for which the MLC in data set [8] is above 64 µg/mL.
